Activity calls are given as the source filed them.
Key:
[1] = system: Mus musculus; assay: Anticonvulsant activity in CF1 albino mouse assessed as protection against subcutaneous pentetrazole-induced seizure at 100 mg/kg, ip after 4 hrs; assay type: functional, organism-based
In short: (§1)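 Male CF-1 mice, ip in 0.5% methylcellulose; pentetrazole at CD97 (85 mg/kg) injected subcutaneously in a loose fold of neck skin. Observed 30 min; absence of even a threshold seizure (single clonic spasm lasting at least 5 s) counted as protection. Scored protected/tested, or ED50.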

[2] = system: Mus musculus; assay: Neurotoxicity in CF1 albino mouse at 30 mg/kg, ip after 4 hrs by rotarod test; assay type: toxicity, organism-based; details: in vivo
In short: (§2)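 Rotarod neurotoxicity in male albino CF-1 mice dosed ip with compound suspended in 0.5% methylcellulose. Animal placed on a 1 inch diameter knurled plastic rod rotating at 6 rpm. Neurotoxicity scored when the animal falls off three times within 1 min. Readout is number of animals toxic/number tested at the stated time after dosing. TD50 with 95% confidence interval from the quantitative study.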

[3] = system: Rattus norvegicus; assay: Anticonvulsant activity in Sprague-Dawley rat assessed as protection against maximal electroshock-induced seizure at 30 mg/kg, po; assay type: functional
[4] = system: Mus musculus; assay: Anticonvulsant activity in CF1 albino mouse assessed as protection against maximal electroshock-induced seizure at 30 mg/kg, ip after 0.5 hrs; assay type: functional, organism-based
In short: (§3)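 Male CF-1 mice dosed ip as suspension in 0.5% methylcellulose. Corneal electrodes deliver 60 Hz alternating current, 50 mA for […], after a drop of 0.5% tetracaine HCl in 0.9% NaCl per eye. Protection means abolition of hindlimb tonic extension; scored as protected/tested, or ED50 with 95% confidence interval.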

[5] = system: Mus musculus; assay: Anticonvulsant activity in CF1 albino mouse assessed as protection against 6 Hz-psychomotor-induced seizure at 50 mg/kg, ip after 4 hrs; assay type: functional, organism-based
In short: (§4)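 Male CF-1 mice, ip suspension in 0.5% methylcellulose. Corneal stimulation 0.2 ms monopolar rectangular pulses at 6 Hz, 32 mA for 3 s via constant-current device; mice without minimal clonic phase seizure counted protected. Groups of four; read at 0.25, 0.5, 1, 2, 4 h; result as protected/tested.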

[6] = molecular target: Histamine H3 receptor (Homo sapiens, UniProt Q9Y5N1); assay: Displacement of [3H]-Nalpha-methylhistamine from human recombinant histamine H3 receptor expressed in HEK293 cells after 90 mins; assay type: cell-based
[7] = system: Mus musculus; assay: Neurotoxicity in CF1 albino mouse at 10 mg/kg, ip after 0.5 hrs by rotarod test; assay type: toxicity, organism-based; details: in vivo
In short: (§5)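 Rotarod neurotoxicity in male CF-1 mice dosed ip as 0.5% methylcellulose suspension: mouse placed on 1 inch knurled rod rotating at 6 rpm; toxicity when the animal falls off three times within 1 min, with other signs noted. Scored as toxic/tested at 0.5 h and 4 h.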

[8] = system: Mus musculus; assay: Anticonvulsant activity in CF1 albino mouse assessed as protection against maximal electroshock-induced seizure at 100 mg/kg, ip after 0.5 hrs; assay type: functional, organism-based; in short: as §3
[9] = system: Mus musculus; assay: Anticonvulsant activity in CF1 albino mouse assessed as protection against maximal electroshock-induced seizure at 100 mg/kg, ip after 4 hrs; assay type: functional, organism-based; in short: as §3
[10] = system: Mus musculus; assay: Neurotoxicity in CF1 albino mouse at 30 mg/kg, ip after 0.5 hrs by rotarod test; assay type: toxicity, organism-based; details: in vivo; in short: as §2
[11] = system: Mus musculus; assay: Anticonvulsant activity in CF1 albino mouse assessed as protection against maximal electroshock-induced seizure at 30 mg/kg, ip after 4 hrs; assay type: functional, organism-based; in short: as §3
[12] = system: Mus musculus; assay: Neurotoxicity in CF1 albino mouse at 50 mg/kg, ip after 0.5 hrs by rotarod test; assay type: toxicity, organism-based; details: in vivo; in short: as §2
[13] = system: Mus musculus; assay: Neurotoxicity in CF1 albino mouse at 50 mg/kg, ip after 1 hr by rotarod test; assay type: toxicity, organism-based; details: in vivo; in short: as §2
[14] = system: Mus musculus; assay: Anticonvulsant activity in CF1 albino mouse assessed as protection against 6 Hz-psychomotor-induced seizure at 50 mg/kg, ip after 0.25 hrs; assay type: functional, organism-based; in short: as §4
[15] = system: Mus musculus; assay: Neurotoxicity in CF1 albino mouse at 3 mg/kg, ip after 0.5 hrs by rotarod test; assay type: toxicity, organism-based; details: in vivo; in short: as §2
[16] = system: Mus musculus; assay: Anticonvulsant activity in CF1 albino mouse assessed as protection against 6 Hz-psychomotor-induced seizure at 50 mg/kg, ip after 1 hr; assay type: functional, organism-based; in short: as §4
[17] = system: Mus musculus; assay: Neurotoxicity in CF1 albino mouse assessed as unable to grasp rotarod at 100 mg/kg, ip after 0.5 hrs by rotarod test; assay type: toxicity, organism-based; details: in vivo; in short: as §5
[18] = system: Mus musculus; assay: Anticonvulsant activity in CF1 albino mouse assessed as protection against maximal electroshock-induced seizure at 10 mg/kg, ip after 0.5 hrs; assay type: functional, organism-based; in short: as §3
[19] = system: Mus musculus; assay: Anticonvulsant activity in CF1 albino mouse assessed as protection against maximal electroshock-induced seizure at 3 mg/kg, ip after 0.5 hrs; assay type: functional, organism-based; in short: as §3
[20] = system: Mus musculus; assay: Anticonvulsant activity in CF1 albino mouse assessed as protection against subcutaneous pentetrazole-induced seizure at 30 mg/kg, ip after 0.5 hrs; assay type: functional, organism-based; in short: as §1
[21] = system: Mus musculus; assay: Neurotoxicity in CF1 albino mouse at 50 mg/kg, ip after 2 hrs by rotarod test; assay type: toxicity, organism-based; details: in vivo; in short: as §2
[22] = system: Mus musculus; assay: Anticonvulsant activity in CF1 albino mouse assessed as protection against subcutaneous pentetrazole-induced seizure at 100 mg/kg, ip after 0.5 hrs; assay type: functional, organism-based; in short: as §1
[23] = system: Mus musculus; assay: Anticonvulsant activity in CF1 albino mouse assessed as protection against 6 Hz-psychomotor-induced seizure at 50 mg/kg, ip after 0.5 hrs; assay type: functional, organism-based; in short: as §4
[24] = system: Mus musculus; assay: Anticonvulsant activity in CF1 albino mouse assessed as protection against subcutaneous pentetrazole-induced seizure at 30 mg/kg, ip after 4 hrs; assay type: functional, organism-based; in short: as §1
[25] = system: Mus musculus; assay: Neurotoxicity in CF1 albino mouse at 300 mg/kg, ip after 4 hrs by rotarod test; assay type: toxicity, organism-based; details: in vivo; in short: as §2
[26] = system: Mus musculus; assay: Neurotoxicity in CF1 albino mouse at 50 mg/kg, ip after 4 hrs by rotarod test; assay type: toxicity, organism-based; details: in vivo; in short: as §2
[27] = system: Mus musculus; assay: Neurotoxicity in CF1 albino mouse at 100 mg/kg, ip after 4 hrs by rotarod test; assay type: toxicity, organism-based; details: in vivo; in short: as §2
[28] = system: Mus musculus; assay: Neurotoxicity in CF1 albino mouse assessed as death at 300 mg/kg, ip after 0.5 hrs by rotarod test; assay type: toxicity, organism-based; details: in vivo
In short: (§6)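 Male albino CF-1 mice dosed ip with compound suspended in 0.5% methylcellulose, then placed on a 1-inch knurled plastic rod turning at 6 rpm. A fall three times within 1 min counted as neurotoxicity. Observations were made at 0.5 h and 4 h after dosing. Result given as animals showing toxicity per animals tested, with the kind of toxicity recorded.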

[29] = system: Mus musculus; assay: Neurotoxicity in CF1 albino mouse at 30 mg/kg, ip after 0.25 to 4 hrs by rotarod test; assay type: toxicity, organism-based; details: in vivo; in short: as §2
[30] = Neuroprotective activity in hippocampal slice (unknown origin) assessed as protection against kainic acid-induced cell death using propidium iodide staining; assay type: functional; details: Hippocampus
In short: (§7)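 Organotypic hippocampal slice cultures exposed to NMDA or kainic acid alone or with compound; propidium iodide in all wells; PI fluorescence intensity of slices, proportional to cell death, compared with excitotoxin-only slices; qualitative.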

[31] = system: Mus musculus; assay: Anticonvulsant activity in CF1 albino mouse assessed as protection against 6 Hz-psychomotor-induced seizure at 30 mg/kg, ip after 0.25 to 4 hrs; assay type: functional, organism-based; in short: as §4
[32] = system: Mus musculus; assay: Neurotoxicity in CF1 albino mouse at 60 mg/kg, ip after 1 to 4 hrs by rotarod test; assay type: toxicity, organism-based; details: in vivo; in short: as §2
[33] = Neuroprotective activity in hippocampal slice (unknown origin) assessed as protection against NMDA-induced cell death using propidium iodide staining; assay type: functional; details: Hippocampus; in short: as §7
[34] = system: Mus musculus; assay: Anticonvulsant activity in CF1 albino mouse assessed as protection against 6 Hz-psychomotor-induced seizure at 60 mg/kg, ip after 4 hrs; assay type: functional, organism-based; in short: as §4
[35] = system: Mus musculus; assay: Neurotoxicity in CF1 albino mouse assessed as death at 100 mg/kg, ip after 0.5 hrs by rotarod test; assay type: toxicity, organism-based; details: in vivo; in short: as §6
[36] = system: Rattus norvegicus; assay: Anticonvulsant activity in Sprague-Dawley rat assessed as protection against pilocarpine-induced convulsive status epilepticus at 65 mg/kg, ip; assay type: functional, organism-based
In short: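 Male Sprague Dawley rats (150–180 g) dosed ip, pilocarpine 50 mg/kg ip given; compound dosed immediately at first behavioral Stage 3 seizure or 30 min later. Number protected from Racine Stage 3 or greater seizures recorded.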

[37] = system: Mus musculus; assay: Neurotoxicity in CF1 albino mouse assessed as vocalization at 30 mg/kg, ip after 0.5 hrs by rotarod test; assay type: toxicity, organism-based; details: in vivo; in short: as §5

Chain of Histamine H3 receptor (Q9Y5N1 whole entry): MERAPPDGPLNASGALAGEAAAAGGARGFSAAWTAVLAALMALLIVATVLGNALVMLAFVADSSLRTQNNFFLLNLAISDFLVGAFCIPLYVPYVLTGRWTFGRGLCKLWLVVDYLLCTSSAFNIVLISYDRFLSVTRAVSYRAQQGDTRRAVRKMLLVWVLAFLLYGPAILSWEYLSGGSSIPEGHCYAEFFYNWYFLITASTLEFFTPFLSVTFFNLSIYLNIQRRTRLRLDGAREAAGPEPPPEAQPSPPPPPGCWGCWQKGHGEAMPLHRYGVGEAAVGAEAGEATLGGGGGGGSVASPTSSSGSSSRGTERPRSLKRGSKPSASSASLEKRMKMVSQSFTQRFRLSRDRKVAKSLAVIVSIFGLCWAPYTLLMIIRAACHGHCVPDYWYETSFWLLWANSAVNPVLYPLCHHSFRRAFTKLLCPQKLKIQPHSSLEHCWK

CC1CCCN(CCCCCCOc2cccc(Cl)c2)C1.O=C(O)C(=O)O (centres undefined)
active: Activity [4] | Activity [8] | Activity [9]
Toxic: Activity [17] | Activity [28]
inactive: Activity [1] | Activity [3] | Activity [5] | Activity [11] | Activity [14] | Activity [16] | Activity [18] | Activity [19] | Activity [20] | Activity [22] | Activity [23] | Activity [24]
Non-toxic: Activity [2] | Activity [7] | Activity [10] | Activity [12] | Activity [13] | Activity [15] | Activity [21] | Activity [25] | Activity [26] | Activity [27]
174 nM: Ki [6]

Clc1ccc(OCCCCCCN2CCCCC2)cc1.O=C(O)C(=O)O
inactive: Activity [11] | Activity [30] | Activity [31] | Activity [33] | Activity [18] | Activity [19] | Activity [20] | Activity [34] | Activity [24]
Non-toxic: Activity [2] | Activity [29] | Activity [7] | Activity [32] | Activity [15] | Activity [25] | Activity [27]
active: Activity [4] | Activity [36]
Toxic: Activity [35] | Activity [28]
265 nM: Ki [6]

CC1CCN(CCCCCOc2ccc(Cl)cc2)CC1.O=C(O)C(=O)O
800 nM: Ki [6]
active: Activity [4] | Activity [11]
Toxic: Activity [37] | Activity [35] | Activity [28]
inactive: Activity [18] | Activity [19] | Activity [20] | Activity [24]
Non-toxic: Activity [2] | Activity [7] | Activity [15] | Activity [25] | Activity [27]
